ChEMBL document CHEMBL1155449, “Peptide HIV-1 integrase inhibitors from HIV-1 gene products” (J Med Chem, 2010)
pIC50: −log10 of the molar value. Calls of active or inactive are those of the source. The rule behind the calls is not given here. Where a SMILES comes first, the peptide text is derived from it.

Tests used:
[1] = tested on: Human immunodeficiency virus 1; assay: Antiviral activity against HIV1 JRCSF infected in CD4/CCR5-expressing human NP2 cells assessed as inhibition of viral p24 antigen production measured on day 4 post viral infection by ELISA; type: functional, organism-based; conditions: JRCSF ISOLATE
How it was run: (§1)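 1×10^5 NP2-CD4-CCR5 cells incubated 30 min at room temperature with HIV-1 JR-CSF supernatant (ca. 0.2-50 ng p24), washed and cultured with varying peptide concentrations. Supernatant p24 measured by ELISA on day 4 post-infection.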

[2] = Selectivity index, ratio of cytotoxicity against human MT4 cells to antiviral activity against HIV1 JRCSF infected in CD4/CCR5-expressing human NP2 cells; type: toxicity, cell-based; conditions: read-out: Selectivity Index
[3] = tested on: Human immunodeficiency virus 1; assay: Antiviral activity against HIV1 JRCSF infected in CD4/CCR5-expressing human NP2 cells assessed as inhibition of viral p24 antigen production at 0.8 uM measured on day 4 post viral infection by ELISA; type: functional; conditions: Human immunodeficiency virus 1, JRCSF ISOLATE, NP2, 96 h; how it was run: as §1
[4] = target: Human immunodeficiency virus type 1 reverse transcriptase (Human immunodeficiency virus 1, UniProt Q72547); assay: Inhibition of HIV1 reverse transcriptase-associated ribonuclease H activity by fluorescence assay
[5] = target: Human immunodeficiency virus type 1 integrase (Human immunodeficiency virus 1) (UniProt Q7ZJM1); assay: Inhibition of HIV1 HXB2 integrase-mediated integrate viral genome production in CD4/CXCR4-expressing human NP2 cells assessed as production of integrate viral genome at 0.5 uM measured on day 2 post viral infection by quantitative RT-PCR analysis; type: cell-based; parameters: scale not given: the % may be the effect or the level left
How it was run: (§2)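 NP2-CD4-CXCR4 cells infected with HIV-1 HXB2 with or without 0.5 μM peptide (DMSO control). Genomic DNA extracted day 2 post-infection. Viral DNA quantified by real-time PCR for strong-stop DNA, late reverse-transcription products, Alu-LTR (integrated) and 2-LTR (end-joined) products. Each is expressed as % of the DMSO-treated control.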

[6] = tested on: Human immunodeficiency virus 1; assay: Antiviral activity against HIV1 HXB2 infected in CD4/CXCR4-expressing human NP2 cells assessed as host cellular enzyme catalyzed end-joined viral genome production at 0.5 uM measured on day 2 post viral infection by quantitative RT-PCR analysis relative to control; type: functional; how it was run: as §2
[7] = tested on: Human immunodeficiency virus 1; assay: Antiviral activity against HIV1 HXB2 infected in CD4/CXCR4-expressing human NP2 cells assessed as generation of viral DNA at late stage of reverse transcription at 0.5 uM measured on day 2 post viral infection by quantitative RT-PCR analysis relative to control; type: functional; how it was run: as §2
[8] = tested on: Human immunodeficiency virus 1; assay: Antiviral activity against HIV1 HXB2 infected in human MT4 cells assessed as inhibition of viral p24 antigen production at 0.5 uM measured on day 4 post viral infection by ELISA; type: functional, organism-based
How it was run: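 1×10^5 MT-4 cells incubated 30 min at room temperature with HIV-1 HXB2 supernatant (ca. 0.2-50 ng p24), washed and cultured with 0.5 μM peptide or without. Supernatants collected at several time points for p24 ELISA, with cells passaged as needed.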

MT4 = assay: Cytotoxicity against human MT4 cells assessed as firefly luciferase activity at 1 to 100 uM after 6 to 7 days by chemiluminescence assay; type: cell-based; conditions: mt4, 100 µM
How it was run: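 1×10^3 MT-4 Luc cells constitutively expressing luciferase were exposed to varying peptide concentrations in the HIV-1 HXB2 (ca. 0.2-10 ng p24) infection format. Cells lysed after 6-7 d and luciferase measured by chemiluminescence. Cytotoxicity is read as loss of luciferase signal.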

[9] = target: T1, Human immunodeficiency virus type 1 integrase (Human immunodeficiency virus 1, UniProt Q7ZJM1); assay: Inhibition of HIV1 integrase strand transfer activity after 1 hr by densitometric analysis
[10] = tested on: Human immunodeficiency virus 1; assay: Antiviral activity against HIV1 HXB2 infected in CD4/CXCR4-expressing human NP2 cells assessed as total genome of infected virus at 0.5 uM measured on day 2 post viral infection by quantitative RT-PCR analysis relative to control; type: functional; how it was run: as §2
[11] = target: T1, Human immunodeficiency virus type 1 integrase; assay: Inhibition of HIV1 integrase 3'-end processing activity after 1 hr by densitometric analysis
[12] = tested on: Human immunodeficiency virus 1; assay: Antiviral activity against HIV1 HXB2 infected in human MT4 cells assessed as firefly luciferase activity at 20 uM after 6 to 7 days by chemiluminescence assay; type: functional, organism-based
How it was run: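 MT-4 Luc cells (constitutively high luciferase; HIV-1-induced cell death lowers signal), 1×10^3 cells per well, infected with HIV-1 HXB2 (ca. 0.2-10 ng p24) with varying peptide concentrations present. Lysed 6-7 d post-infection; luciferase read by chemiluminescence. Protection from HIV-1-induced death keeps signal high, and a fall in signal also serves as the cytotoxicity read-out.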

T1 sequence (Q7ZJM1 whole entry): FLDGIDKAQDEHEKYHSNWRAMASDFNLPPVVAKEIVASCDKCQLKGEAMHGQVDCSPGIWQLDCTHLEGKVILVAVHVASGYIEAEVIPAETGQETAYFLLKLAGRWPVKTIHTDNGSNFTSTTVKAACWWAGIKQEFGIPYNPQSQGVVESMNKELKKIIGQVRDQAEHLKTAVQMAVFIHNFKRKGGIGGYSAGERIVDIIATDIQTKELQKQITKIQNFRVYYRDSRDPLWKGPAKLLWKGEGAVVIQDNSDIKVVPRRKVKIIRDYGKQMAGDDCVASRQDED
Chain of Human immunodeficiency virus type 1 integrase (Human immunodeficiency virus 1) (Q7ZJM1 as listed by the source): as the sequence (Q7ZJM1 whole entry) above

With `CC[C@H](C)[C@H](NC(=O)[C@H](CCCNC(=N)N)NC(=O)[C@H](Cc1ccccc1)NC(=O)[C@H](Cc1cnc[nH]1)NC(=O)[C@@H](NC(=O)[C@H](Cc1ccccc1)NC(=O)[C@H](CC(C)C)NC(=O)[C@H](CC(C)C)NC(=O)[C@H](CCC(N)=O)NC(=O)[C@H](CCC(N)=O)NC(=O)[C@H](CC(C)C)NC(C)=O)[C@@H](C)CC)C(=O)NCC(=O)N[C@@H](CCCNC(=N)N)C(=O)N[C@@H](CCCNC(=N)N)C(=O)N[C@@H](CCCNC(=N)N)C(=O)N[C@@H](CCCNC(=N)N)C(=O)N[C@@H](CCCNC(=N)N)C(=O)N[C@@H](CCCNC(=N)N)C(=O)N[C@@H](CCCNC(=N)N)C(=O)N[C@@H](CCCNC(=N)N)C(N)=O` the inhibition [1] was “Dose-dependent effect”, the selectivity ratio [2] was 10 and the inhibition at 0.8 µM [3] was 50%. It also gave a pIC50 [4] of under 6.30, an Activity [5] of 15.8% and an Activity [6] of 779.8%. For the same compound, the Activity [7] was 84.4%, the inhibition [8] was “Active” and the Activity (MT4) was “Non-toxic”. It also gave a pIC50 [9] of 8.40, an Activity [10] of 139.7% and a pIC50 [11] of 8.10.

In the case of `CC[C@H](C)[C@H](NC(=O)[C@H](C)NC(=O)[C@H](CCC(=O)O)NC(C)=O)C(=O)N[C@H](C(=O)N[C@@H](CCCNC(=N)N)C(=O)N[C@H](C(=O)N[C@@H](CC(C)C)C(=O)N[C@@H](CCC(N)=O)C(=O)N[C@@H](CCC(N)=O)C(=O)N[C@@H](CC(C)C)C(=O)N[C@@H](CC(C)C)C(=O)N[C@@H](Cc1ccccc1)C(=O)N[C@H](C(=O)N[C@@H](Cc1cnc[nH]1)C(=O)N[C@@H](Cc1ccccc1)C(=O)N[C@@H](CCCNC(=N)N)C(=O)N[C@H](C(=O)NCC(=O)N[C@@H](CCCNC(=N)N)C(=O)N[C@@H](CCCNC(=N)N)C(=O)N[C@@H](CCCNC(=N)N)C(=O)N[C@@H](CCCNC(=N)N)C(=O)N[C@@H](CCCNC(=N)N)C(=O)N[C@@H](CCCNC(=N)N)C(=O)N[C@@H](CCCNC(=N)N)C(=O)N[C@@H](CCCNC(=N)N)C(N)=O)[C@@H](C)CC)[C@@H](C)CC)[C@@H](C)CC)[C@@H](C)CC`, the Activity [12] was “Active”, the pIC50 [4] was under 6.30 and the Activity (MT4) was “Non-toxic”. The pIC50 [9] was 8.30 and the pIC50 [11] was 8.22.

With `CC[C@H](C)[C@H](NC(C)=O)C(=O)N[C@@H](Cc1cnc[nH]1)C(=O)N[C@@H](Cc1ccccc1)C(=O)N[C@@H](CCCNC(=N)N)C(=O)N[C@H](C(=O)NCC(=O)N[C@@H](CCCNC(=N)N)C(=O)N[C@@H](CCCNC(=N)N)C(=O)N[C@@H](CCCNC(=N)N)C(=O)N[C@@H](CCCNC(=N)N)C(=O)N[C@@H](CCCNC(=N)N)C(=O)N[C@@H](CCCNC(=N)N)C(=O)N[C@@H](CCCNC(=N)N)C(=O)N[C@@H](CCCNC(=N)N)C(N)=O)[C@@H](C)CC` (Ac-IHFRIGRRRRRRRR-NH2) the Activity [12] was “inactive” and the Activity (MT4) was “Non-toxic”.

For `CC(=O)N[C@@H](CC(C)C)C(=O)N[C@@H](CCC(N)=O)C(=O)N[C@@H](CCC(N)=O)C(=O)N[C@@H](CC(C)C)C(=O)N[C@@H](CC(C)C)C(=O)N[C@@H](Cc1ccccc1)C(=O)N[C@@H](CCCNC(=N)N)C(=O)N[C@@H](CCCNC(=N)N)C(=O)N[C@@H](CCCNC(=N)N)C(=O)N[C@@H](CCCNC(=N)N)C(=O)N[C@@H](CCCNC(=N)N)C(=O)N[C@@H](CCCNC(=N)N)C(=O)N[C@@H](CCCNC(=N)N)C(=O)N[C@@H](CCCNC(=N)N)C(N)=O` (Ac-LQQLLFRRRRRRRR-NH2), the Activity (MT4) was “Non-toxic”.
